Like-named read-outs stand apart in the source and are kept apart here.
Assays:
[1] = assay type: in vitro ADME, human; conditions: mean±SD; for Found, after three-thaw cycles / Found, at –80 °C for 45 days / Found, plasma at room temperature for 8 hours: human plasma; for Found, extract at room temperature for 8 hours / Found, extract in the auto-sampler at 4 °C for 24 hours: plasma extract
[2] = Stability of stock solutions in acetonitrile; assay type: physicochemical; conditions: in acetonitrile at −20 °C
In short: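 Separate acetonitrile stocks were made: 10 μg/mL for each analyte and 1 mg/mL for the internal standard. They were vortexed, briefly sonicated and stored at −20 °C. Analyte stability was examined after 2 months at −20 °C. Read-out was LC-MS/MS quantification.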

[3] = Plasma concentrations in CAD patients after oral Plavix 75 mg; assay type: in vivo; conditions: human
In short: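 Venous blood (3 mL) from CAD patients was drawn into EDTA/DTT tubes before dosing and at 0.5, 1, 2, 2.5, 3, 3.5, 6, 8, 12 and 24 h after dosing. MPB (500 mmol/L stock) was added at once, then spun 16 000 g for 10 min and held at −80 °C. Read-out was LC-MS/MS on C18 at 40 °C, 0.1% formic acid:acetonitrile (1:19), 1 mL/min. Thiol metabolite was measured as derivative. Calibration used peak area with internal standard, weighted 1/x2. Mean±SD, n=3.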

carboxylesterases = conditions: cited from earlier work
CYP2C19 = conditions: cited from earlier work

SMILES: COC(=O)[C@H](c1ccccc1Cl)N1CCc2sccc2C1 [Clopidogrel, (+)-(S)-methyl 2-(2-chlorophenyl)-2-(6,7-dihydrothieno[3,2-c]pyridine-5(4H)-yl)acetate]
- Found, after three-thaw cycles ([1]; added 0.2 ng/mL): 0.2 ± 0.0 ng/mL
- Found, at –80 °C for 45 days ([1]; added 0.2 ng/mL): 0.2 ± 0.0 ng/mL
- Found, plasma at room temperature for 8 hours ([1]; added 0.2 ng/mL): 0.2 ± 0.0 ng/mL
- Found, after three-thaw cycles ([1]; added 10 ng/mL): 10.1 ± 0.8 ng/mL
- Found, at –80 °C for 45 days ([1]; added 10 ng/mL): 10.1 ± 0.2 ng/mL
- Found, plasma at room temperature for 8 hours ([1]; added 10 ng/mL): 10.4 ± 0.8 ng/mL
- Found, extract at room temperature for 8 hours ([1]; added 0.2 ng/mL): 0.2 ± 0.0 ng/mL
- Found, extract in the auto-sampler at 4 °C for 24 hours ([1]; added 0.2 ng/mL): 0.2 ± 0.0 ng/mL
- Found, extract at room temperature for 8 hours ([1]; added 10 ng/mL): 10.0 ± 1.4 ng/mL
- Found, extract in the auto-sampler at 4 °C for 24 hours ([1]; added 10 ng/mL): 10.0 ± 0.8 ng/mL
- Time stock solutions were stable [2]: at least 2 months
- Cmax [3]: 17 ng/mL
- Portion hydrolyzed into inactive metabolites by carboxylesterases (carboxylesterases): approximately 85%
- Contribution of CYP2C19 to metabolism, second step (CYP2C19; 2-Oxo-CLP to active metabolite): 20%
- Contribution of CYP2C19 to metabolism, first step (CYP2C19; clopidogrel metabolized to 2-Oxo-CLP): 45%

SMILES: CC#C[C@]1(O)CC[C@H]2[C@@H]3CCC4=CC(=O)CCC4=C3[C@@H](c3ccc(N(C)C)cc3)C[C@@]21C [IS, Mifepristone]
- Time stock solutions were stable [2]: at least 2 months
